Measured values: ChEMBL document CHEMBL4152234, “Aminobenzothiazole derivatives stabilize the thermolabile p53 cancer mutant Y220C and show anticancer activity in p53-Y220C cell lines” (Eur J Med Chem, 2018)
Activity calls are given as the source filed them. The rule behind the calls is not given here.

How the values were obtained:
[1] = system: Cellular tumor antigen p53 (Homo sapiens), P04637 [Y220C]; experiment: Activation of p53 Y220C mutant in human NUGC3 cells assessed as change in GML mRNA level at 60 uM after 18 hrs by RT-PCR method relative to control; type: cell-based
Procedure, shortened: (§1)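 p53 signalling qPCR array covering 84 genes. Cells were exposed for 18 h, with 0.5% DMSO in both compound and control samples. Total RNA was extracted and purified. Fold-changes were calculated by ΔΔCt using β2-microglobulin (B2M) as the housekeeping gene. Two independent biological replicates were run per cell line.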

[2] = system: Cellular tumor antigen p53 (Homo sapiens), P04637 [Y220C]; experiment: Activation of p53 Y220C mutant in human NUGC3 cells assessed as change in ATR mRNA level at 60 uM after 18 hrs by RT-PCR method relative to control; type: cell-based; procedure, shortened: as §1
[3] = biological target: T1, Cellular tumor antigen p53 (Homo sapiens, UniProt P04637); experiment: Activation of p53 in human NUGC4 cells assessed as change in CASP2 mRNA level at 60 uM after 18 hrs by RT-PCR method relative to control; type: cell-based; conditions: read-out: FC
Procedure, shortened: (§2)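 p53 signaling qPCR array of 84 p53-pathway genes. Cells were treated in 6-well plates for 18 h with 0.5% DMSO in compound and control samples. Total RNA was extracted and fold-changes were obtained by the ΔΔCt method against untreated control, with β2-microglobulin (B2M) as housekeeping gene. Two independent biological replicates per cell line.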

[4] = system: Cellular tumor antigen p53 (Homo sapiens), P04637 [Y220C]; experiment: Activation of p53 Y220C mutant in human NUGC3 cells assessed as change in IL6 mRNA level at 60 uM after 18 hrs by RT-PCR method relative to control; type: cell-based
Procedure, shortened: (§3)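 p53 signalling qPCR array covering 84 p53 pathway genes. Cells were exposed for 18 h, and compound and control wells both held 0.5% DMSO. Total RNA was extracted and purified. Fold-changes were calculated by the ΔΔCt method against the untreated sample, with β2-microglobulin (B2M) as the housekeeping gene. Each cell line was run in two independent biological replicates.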

[5] = system: Cellular tumor antigen p53 (Homo sapiens), P04637 [Y220C]; experiment: Activation of p53 Y220C mutant in human NUGC3 cells assessed as change in MDM2 mRNA level at 60 uM after 18 hrs by RT-PCR method relative to control; type: cell-based; procedure, shortened: as §3
[6] = biological target: T1, Cellular tumor antigen p53; experiment: Activation of p53 in human NUGC4 cells assessed as change in TNFRSF10D mRNA level at 60 uM after 18 hrs by RT-PCR method relative to control; type: cell-based; conditions: read-out: FC
[7] = system: Cellular tumor antigen p53 (Homo sapiens), P04637 [Y220C]; experiment: Activation of p53 Y220C mutant in human NUGC3 cells assessed as change in TNFRSF10B mRNA level at 60 uM after 18 hrs by RT-PCR method relative to control; type: cell-based; procedure, shortened: as §3
[8] = biological target: T1, Cellular tumor antigen p53; experiment: Activation of p53 in human NUGC4 cells assessed as change in NF1 mRNA level at 60 uM after 18 hrs by RT-PCR method relative to control; type: cell-based; conditions: read-out: FC; procedure, shortened: as §2
[9] = system: Cellular tumor antigen p53 (Homo sapiens), P04637 [Y220C]; experiment: Activation of p53 Y220C mutant in human NUGC3 cells assessed as change in CHEK2 mRNA level at 60 uM after 18 hrs by RT-PCR method relative to control; type: cell-based; procedure, shortened: as §1
[10] = biological target: T1, Cellular tumor antigen p53; experiment: Activation of p53 in human NUGC4 cells assessed as change in KAT2B mRNA level at 60 uM after 18 hrs by RT-PCR method relative to control; type: cell-based; conditions: read-out: FC; procedure, shortened: as §2
[11] = system: Cellular tumor antigen p53 (Homo sapiens), P04637 [Y220C]; experiment: Activation of p53 Y220C mutant in human NUGC3 cells assessed as change in MSH2 mRNA level at 60 uM after 18 hrs by RT-PCR method relative to control; type: cell-based; procedure, shortened: as §3
[12] = biological target: T1, Cellular tumor antigen p53; experiment: Activation of p53 in human NUGC4 cells assessed as change in CDKN2A mRNA level at 60 uM after 18 hrs by RT-PCR method relative to control; type: cell-based; conditions: read-out: FC; procedure, shortened: as §2
[13] = system: Cellular tumor antigen p53 (Homo sapiens), P04637 [Y220C]; experiment: Activation of p53 Y220C mutant in human HuH7 cells assessed as increase in NOXA mRNA level at 30 uM after 18 hrs by RT-PCR method; type: cell-based
Procedure, shortened: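 Real-time PCR. Cells were treated for 18 h, with 0.5% DMSO in both compound and control samples. Relative mRNA levels were quantified by the ΔΔCt method as fold-change against the untreated sample. Each sample was measured in triplicate, and data are given as mean ± SEM with an unpaired t-test.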

[14] = system: Cellular tumor antigen p53 (Homo sapiens), P04637 [Y220C]; experiment: Activation of p53 Y220C mutant in human NUGC3 cells assessed as change in CDC25A mRNA level at 60 uM after 18 hrs by RT-PCR method relative to control; type: cell-based; procedure, shortened: as §1
[15] = system: Cellular tumor antigen p53 (Homo sapiens), P04637 [Y220C]; experiment: Activation of p53 Y220C mutant in human NUGC3 cells assessed as change in ATM mRNA level at 60 uM after 18 hrs by RT-PCR method relative to control; type: cell-based; procedure, shortened: as §1
[16] = biological target: T1, Cellular tumor antigen p53; experiment: Activation of p53 in human NUGC4 cells assessed as change in BTG2 mRNA level at 60 uM after 18 hrs by RT-PCR method relative to control; type: cell-based; conditions: read-out: FC; procedure, shortened: as §2
[17] = system: Cellular tumor antigen p53 (Homo sapiens), P04637 [Y220C]; experiment: Activation of p53 Y220C mutant in human NUGC3 cells assessed as change in TP53BP2 mRNA level at 60 uM after 18 hrs by RT-PCR method relative to control; type: cell-based; procedure, shortened: as §3
[18] = biological target: T1, Cellular tumor antigen p53; experiment: Activation of p53 in human NUGC4 cells assessed as change in TRAF2 mRNA level at 60 uM after 18 hrs by RT-PCR method relative to control; type: cell-based; conditions: read-out: FC
[19] = system: Cellular tumor antigen p53 (Homo sapiens), P04637 [Y220C]; experiment: Activation of p53 Y220C mutant in human NUGC3 cells assessed as change in FASLG mRNA level at 60 uM after 18 hrs by RT-PCR method relative to control; type: cell-based; procedure, shortened: as §1
Huh-7 = experiment: Upregulation of NOXA mRNA level in p53 Y220C mutant knockout human HuH7 cells at 30 uM after 18 hrs by RT-PCR method; type: functional, cell-based
[20] = system: Cellular tumor antigen p53 (Homo sapiens), P04637 [Y220C]; experiment: Activation of p53 Y220C mutant in human NUGC3 cells assessed as change in MYC mRNA level at 60 uM after 18 hrs by RT-PCR method relative to control; type: cell-based; procedure, shortened: as §3
[21] = system: Cellular tumor antigen p53 (Homo sapiens), P04637 [Y220C]; experiment: Activation of p53 Y220C mutant in human NUGC3 cells assessed as change in HK2 mRNA level at 60 uM after 18 hrs by RT-PCR method relative to control; type: cell-based; procedure, shortened: as §1
[22] = biological target: T1, Cellular tumor antigen p53; experiment: Activation of p53 in human NUGC4 cells assessed as change in XRCC5 mRNA level at 60 uM after 18 hrs by RT-PCR method relative to control; type: cell-based; conditions: read-out: FC
[23] = system: Cellular tumor antigen p53 (Homo sapiens), P04637 [Y220C]; experiment: Activation of p53 Y220C mutant in human NUGC3 cells assessed as change in BCL2 mRNA level at 60 uM after 18 hrs by RT-PCR method relative to control; type: cell-based; procedure, shortened: as §1
[24] = biological target: T1, Cellular tumor antigen p53; experiment: Activation of p53 in human NUGC4 cells assessed as change in BBC3 mRNA level at 60 uM after 18 hrs by RT-PCR method relative to control; type: cell-based; conditions: read-out: FC; procedure, shortened: as §3
[25] = system: Cellular tumor antigen p53 (Homo sapiens), P04637 [Y220C]; experiment: Activation of p53 Y220C mutant in human NUGC3 cells assessed as change in ADGRB1 mRNA level at 60 uM after 18 hrs by RT-PCR method relative to control; type: cell-based; procedure, shortened: as §1
[26] = system: Cellular tumor antigen p53 (Homo sapiens), P04637 [Y220C]; experiment: Activation of p53 Y220C mutant in human NUGC3 cells assessed as change in NF1 mRNA level at 60 uM after 18 hrs by RT-PCR method relative to control; type: cell-based; procedure, shortened: as §3
[27] = biological target: T1, Cellular tumor antigen p53; experiment: Activation of p53 in human NUGC4 cells assessed as change in MDM2 mRNA level at 60 uM after 18 hrs by RT-PCR method relative to control; type: cell-based; conditions: read-out: FC; procedure, shortened: as §2

CCNC(=O)c1c(O)c(I)c(-n2cccc2)c2sc(N(CC)CC)nc12
fold change (FC) [1]: 3.1 | fold change (FC) [2]: 1 | fold induction at 60 µM [3]: 0.7 | fold change (FC) [4]: 6.4 | fold change (FC) [5]: 1 | fold induction at 60 µM [6]: 1 | fold change (FC) [7]: 1.8 | fold induction at 60 µM [8]: 0.8 | fold change (FC) [9]: 1.1 | fold induction at 60 µM [10]: 1 | fold change (FC) [11]: 5.3 | fold induction at 60 µM [12]: 0.5 to 1 | Activity [13]: Active | fold change (FC) [14]: 0.6 | fold change (FC) [15]: 0.9 | fold induction at 60 µM [16]: 0.6 | fold change (FC) [17]: 1.8 | fold induction at 60 µM [18]: 0.8 | fold change (FC) [19]: 1.1 | Activity (Huh-7): inactive | fold change (FC) [20]: 2.4 | fold change (FC) [21]: 1.7 | fold induction at 60 µM [22]: 0.8 | fold change (FC) [23]: 1.7 | fold induction at 60 µM [24]: 1.3 | fold change (FC) [25]: 1.5 | fold change (FC) [26]: 1.4 | fold induction at 60 µM [27]: 0.8
